High-throughput results as filed in PubChem.
tolC growth inh = growth inhibitors of E. coli tolC mutant, primary screen, strain BW25113 ΔtolC::kan, 384-well. OD615. growth inhibition, % at 10 µM (by protocol). 65,000 tested, 2.2% active. AID 573, 2007;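 active = growth inhibition at or above a cutoff equal to the mean over every tested compound plus 3 SD, cut at about 60% in these data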;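 also: growth measured after 20 h incubation at 37 °C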
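test system = E. coli BW25113 ΔtolC::kan bacteria | medium = LB with kanamycin 50 µg/mL | signal = OD at 615 nm | schedule = 37 °C, 20 h exposure | evaluation = % inhibition of E. coli growth | compound dosing = one dose of 10 µM final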
E coli WT exp = growth inhibitors of wild-type E. coli, primary screen, strain BW25113, expanded library, OD600; OD600 absorbance; growth inhibition, % at 100 µM; 98,000 tested, 0.15% active;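 active = growth inhibition above about 50% at one test dose, limit read from the data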;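 also: growth measured after 20 h incubation at 37 °C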
CYP2C9 activ = human CYP2C9 activators, primary screen, biochemical, luminescence | recombinant CYP2C9, luciferin-H conversion; stronger effect = higher value; factor 1 = untreated enzyme, 0 = blocked | activation factor at 5 µM | 96,000 tested, 1.4% active;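 active = activation factor of 2 or more for CYP2C9 at a 5 µM dose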;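 also: 0 = sulfaphenazole-blocked wells and 1 = vehicle-only wells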
CYP2C19 inh = blockers of cytochrome P450 2C19 activity – biochemical, luminescence, ADME assay, primary screen. P33261. CYP2C19 Supersomes, luciferin-H EGE luminescence, 30 min. inhibition, % at 5 µM. 96,000 tested, 21% active. AID 778, 2007;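 active = CYP2C19 inhibition above a set limit at 5 µM in the primary screen, cut at about 50% in these data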;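 also: plate controls were negative control wells for no effect and 2.5 mM tranylcypromine positive control for full effect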
Target sequence (P33261 whole entry, looked up): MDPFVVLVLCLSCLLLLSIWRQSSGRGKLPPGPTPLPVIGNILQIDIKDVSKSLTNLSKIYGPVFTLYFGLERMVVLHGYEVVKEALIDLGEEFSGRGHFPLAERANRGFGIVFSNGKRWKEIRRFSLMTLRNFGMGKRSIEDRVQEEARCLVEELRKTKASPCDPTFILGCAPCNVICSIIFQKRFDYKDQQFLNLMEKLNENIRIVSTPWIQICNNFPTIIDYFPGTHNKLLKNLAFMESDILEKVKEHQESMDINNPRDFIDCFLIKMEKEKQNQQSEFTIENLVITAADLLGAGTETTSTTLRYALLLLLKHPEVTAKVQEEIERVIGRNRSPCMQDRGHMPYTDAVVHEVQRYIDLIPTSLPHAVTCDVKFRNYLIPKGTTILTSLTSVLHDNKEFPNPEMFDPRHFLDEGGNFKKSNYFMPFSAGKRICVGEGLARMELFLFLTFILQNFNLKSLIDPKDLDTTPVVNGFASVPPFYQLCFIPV
CYP2C9 inhib = blockers of cytochrome P450 2C9 activity – biochemical, luminescence, ADME assay, primary screen; P11712; CYP2C9 Supersomes, luciferin-H conversion; inhibition, % at 5 µM; 96,000 tested, 20% active; AID 777, 2007;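 active = blocking of liver enzyme CYP2C9 beyond about 50% at 5 µM, limit read from the data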
CYP2C19 activ = human CYP2C19 activators, primary screen, biochemical, luminescence. recombinant CYP2C19, luciferin-H EGE luminescence; stronger effect = higher value; 0 = fully inhibited enzyme, 1 = untreated enzyme. Cytochrome P450 2C19 (Homo sapiens), P33261. 96,000 tested, under 10 active. activation factor at 5 µM;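 active = activation factor of at least 2 at 5 µM in the primary screen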;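 also: 0 = wells with 2.5 mM tranylcypromine and 1 = vehicle-only wells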
* = called active by the depositor; · = not tested or not shown; ! = not active in a repeat. A selection: hits, their analogues and other compounds. The true share with any hit is near 29%.

SMILES | tolC growth inh | E coli WT exp | CYP2C9 activ | CYP2C19 inh | CYP2C9 inhib | CYP2C19 activ
Cc1c(OCc2nn[nH]n2)ccc2c(-c3ccccc3)cc(=O)oc12 | 22 | 8 | 0 | 95* | 98* | 0
Cn1cc(C(=O)Nc2ccc(F)c(F)c2)cn1 | · | 15 | 1.1 | -6 | -13 | 1.1
Cc1ccc(C(=O)CCNc2ccc(Br)cc2)o1 | 4 | 4 | 0.7 | 91* | 27 | 0.1
CCN(CC)CCn1c(NCc2cccc(OC)c2)nc2ccccc21 | 2 | 4 | 1 | 32 | 0 | 0.7
Cc1nn(Cc2ccccc2)c2c1C(c1ccncc1)C(C#N)=C(N)O2 (stereo not drawn) | -9 | · | 0 | 92* | 100* | 0.1
Cc1cccc(N(C(=O)Cn2nnc3ccccc32)C(C(=O)NC(C)(C)C)c2ccsc2)c1 (stereo not drawn) | · | 5 | 1 | 0 | -1 | 1
C=CCOc1ccc2ccccc2c1CNc1ncn[nH]1 | 6 | -4 | 0.4 | 84* | 62* | 0.2
Cc1c(C(=O)OCC2CCCO2)[nH]c2c1C(=O)CC(c1ccco1)C2 (stereo not drawn) | 23 | -4 | 0.1 | 69* | 92* | 0.3
Fc1ccc(-c2nnc3ccc(N4CCc5ccccc5C4)nn23)cc1 | 23 | 2 | 0.1 | 57* | 86* | 0.4
CCN1C(=O)C(C)S/C1=N\S(=O)(=O)c1ccc(Cl)s1 (stereo not drawn) | 8 | 5 | 1.2 | 70* | -16 | 0.3
Cc1cc(-c2ccccc2)[nH]c(=O)c1S(=O)(=O)c1ccccc1 | · | 1 | 1.1 | -4 | -7 | 1
COc1ccccc1NC(=O)CN1CCN(CC(=O)Nc2ccc3c(c2)OCO3)CC1 | 0 | -5 | 0.7 | 88* | 34 | 0.1
Cc1nn(Cc2ccc(C(=O)N3c4ccc(F)cc4CCC3C)o2)c(C)c1Br (stereo not drawn) | 96* | -5 | 0.5 | 87* | 48 | 0.1
COc1ccc(OCCOCCN2CCc3ccccc3C2)cc1 | · | 2 | 0.9 | 59* | 7 | 0.4
CCCCOC(=O)C1C2C=C[C@]3(CN(CCCOC)C(=O)[C@H]13)O2 (stereo partly drawn) | -26 | -13 | 1 | 0 | -3 | 1
Cn1cc(-c2nnnn2-c2ccc(Cl)cc2)c(=O)c2ccccc21 | · | -6 | 1 | 20 | 4 | 0.8
CN(C)c1ccc(NC(=O)CCCc2ccccc2)cc1 | 12 | 14 | 0.5 | 100* | 49 | 0
CCOc1cc(C(c2c(C)[nH][nH]c2=O)c2c(C)[nH][nH]c2=O)ccc1OS(=O)(=O)c1ccc(C)cc1 | · | -8 | 0.9 | 23 | 7 | 0.8
COc1ccc(F)cc1S(=O)(=O)Nc1ccc(C)cc1 | 19 | -6 | 0.4 | 40 | 57* | 0.6
Cc1nc2ccc(NS(=O)(=O)c3ccc4c(c3)OCCO4)cc2s1 | · | -8 | 0 | 98* | 98* | 0
CCCc1oc(C(=O)O)cc1CN1CCOCC1 | · | 3 | 1.7 | 28 | -69 | 0.7
O=C(Cn1cc(C(=O)c2cccs2)c2ccccc21)NCC1CCCO1 (stereo not drawn) | 25 | -1 | 0.5 | 67* | 47 | 0.3
COC(=O)c1[nH]c2cccc(OC)c2c1NC(=O)CN1CCOCC1 | -25 | 4 | 1 | -1 | 0 | 1
O=C(Nc1ccc(Cl)cc1)c1ccc(-n2cncn2)c([N+](=O)[O-])c1 | · | 12 | 0 | 100* | 98* | 0
O=C(CN(c1ccc(Cl)c(Cl)c1)S(=O)(=O)c1ccccc1)N1CCc2ccccc2C1 | · | -13 | 0.5 | 89* | 50* | 0.1
SMILES | tolC growth inh | E coli WT exp | CYP2C9 activ | CYP2C19 inh | CYP2C9 inhib | CYP2C19 activ
NC(=O)C1CCN(C(=O)CSc2nc3ccccc3[nH]2)CC1 | · | -3 | 0.9 | 4 | 7 | 1
Cc1cc(C)nc(/N=C2\NC(=O)CC3C(=O)NCCN23)n1 (stereo not drawn) | -17 | -8 | · | · | · | ·
C1CSC2(N1)C1CC3CC2CC(C1)C31NCCS1 (stereo not drawn) | · | 11 | 0.9 | 16 | 5 | 0.8
COc1ccc(COC(=O)C2=C(C)NC(=O)NC2c2ccc(O)c(OC)c2)cc1 (stereo not drawn) | 15 | 7 | 0.4 | 70* | 62* | 0.3
O=[N+]([O-])c1ccc(Sc2n[nH]c(-c3ccc(Cl)cc3Cl)n2)nc1 | · | -6 | 0.9 | 14 | 9 | 0.9
N#C/C(=C\c1ccco1)Sc1nc2ccccc2s1 | 96* | -14 | 1.6 | 23 | -56 | 0.8
COc1nc(OC)nc(N2CCC(C(=O)NCc3ccc(F)cc3)CC2)n1 | · | -3 | 1.5 | -5 | -46 | 1.1
O=C(Oc1ccccc1)c1ccc(COC(=O)c2cnccn2)cc1 | 4 | 11 | 0.4 | 45 | 56* | 0.6
CCOC(=O)c1cnn(-c2cc(Oc3cccc(C)c3)ncn2)c1N | · | -7 | 0.8 | -5 | 21 | 1
CN1C(=O)NC(NC(=O)c2ccncc2)(C(F)(F)F)C1=O (stereo not drawn) | -33 | 3 | 1 | -1 | -5 | 1
CC(=O)C1=C(O)C(=O)N(C)C1c1ccccc1F (stereo not drawn) | -16 | 1 | 1 | 0 | 4 | 1
O=C(NCCc1csc(-c2cccnc2)n1)c1ccco1 | -10 | -4 | 0.9 | 10 | 13 | 0.9
Cc1ccc(CNC(=O)C2CCN(S(=O)(=O)c3c(C)noc3/C=C/c3ccco3)CC2)cc1 | · | -9 | 0.4 | 14 | 57* | 0.9
C=CCc1ccccc1OCC(CN1CCCCC1)OC(C)=O (stereo not drawn) | -10 | -3 | 1 | 53* | 0 | 0.5
Cc1ccc(-c2noc(CN(C(=O)c3cccc(Br)c3)C(C)C)n2)cc1 | 78* | 0 | 0.1 | 82* | 87* | 0.2
Cc1onc(-c2ccccc2Cl)c1C(=O)Nc1cc(=O)n(C)c(=O)n1C | -3 | · | · | · | · | ·
CC(=O)c1c(C)[nH]c(C(=O)N2CCN(c3ncccn3)CC2)c1C | -10 | 6 | 0.4 | 96* | 64* | 0
Cc1[nH]n(-c2ccc(Cl)cc2)c(=O)c1C=Nc1ccc(S(=O)(=O)N2CCOCC2)cc1 | · | -3 | 0.9 | -2 | 14 | 1
O=C(NNC(=O)c1cc2cc3ccccc3nc2s1)c1cccc(C(F)(F)F)c1 | · | 0 | 0.9 | 2 | 11 | 1
CCCCNC(=O)c1ccc(NS(=O)(=O)c2ccccc2)cc1 | 26 | 2 | 0.1 | 35 | 93* | 0.7
